Only some compounds are listed: those with a hit (about 2.2% of all), similar ones and a draw of the others.
M18AAP inhibitor: PfM18AAP inhibitors, malaria aminopeptidase, primary screen, biochemical, QFRET, recombinant enzyme; M18 aspartyl aminopeptidase (Plasmodium falciparum 3D7); H-Glu-NHMec fluorogenic cleavage; inhibition, % at 7.35 µM; 1.2% of 290,000 active; AID 1822, 2009;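 active = inhibition above the campaign mean inhibition over all tested compounds plus 3 SD, cut at about 28% in these data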
HKDC1 inh: HKDC1 hexokinase inhibitors, primary screen, biochemical, fluorescence, uHTS; recombinant HKDC1, G6PDH/diaphorase resazurin coupled fluorescence; 0.16% of 340,000 active; AID 493160, 2011; Q2TB90; inhibition, % at 20 µM;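 active = inhibition above about 35% when tested at 20 µM, limit read from the data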
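Assay system: recombinant HKDC1 hexokinase; detection: coupled resazurin fluorescence, excitation 525 nm, emission 613 nm; benchmarks: DMSO-plus-enzyme-mix negative control, buffer-substituted positive control; compound dosing: single 20 µM dose; schedule: 90 min at room temperature in dark; also added: glucose plus 1 mM ATP as hexokinase substrates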
Neddylation inh: inhibitors of cullin neddylation, primary screen, biochemical, TR-FRET, uHTS, NAE and Ubc12; NEDD8-conjugating enzyme Ubc12 (Homo sapiens) + NEDD8-activating enzyme E1 regulatory …; inhibition, % at 25 µM; 0.58% of 360,000 active; AID 651699, 2012; in the data active = inhibition above about 36%
Target sequence (P61081 whole entry, looked up): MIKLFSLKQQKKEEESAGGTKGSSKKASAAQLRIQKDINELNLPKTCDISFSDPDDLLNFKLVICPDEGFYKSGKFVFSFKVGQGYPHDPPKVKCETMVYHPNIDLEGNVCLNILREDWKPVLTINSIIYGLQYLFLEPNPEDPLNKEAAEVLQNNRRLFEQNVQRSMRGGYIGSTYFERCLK
Target sequence (Q13564 whole entry, looked up): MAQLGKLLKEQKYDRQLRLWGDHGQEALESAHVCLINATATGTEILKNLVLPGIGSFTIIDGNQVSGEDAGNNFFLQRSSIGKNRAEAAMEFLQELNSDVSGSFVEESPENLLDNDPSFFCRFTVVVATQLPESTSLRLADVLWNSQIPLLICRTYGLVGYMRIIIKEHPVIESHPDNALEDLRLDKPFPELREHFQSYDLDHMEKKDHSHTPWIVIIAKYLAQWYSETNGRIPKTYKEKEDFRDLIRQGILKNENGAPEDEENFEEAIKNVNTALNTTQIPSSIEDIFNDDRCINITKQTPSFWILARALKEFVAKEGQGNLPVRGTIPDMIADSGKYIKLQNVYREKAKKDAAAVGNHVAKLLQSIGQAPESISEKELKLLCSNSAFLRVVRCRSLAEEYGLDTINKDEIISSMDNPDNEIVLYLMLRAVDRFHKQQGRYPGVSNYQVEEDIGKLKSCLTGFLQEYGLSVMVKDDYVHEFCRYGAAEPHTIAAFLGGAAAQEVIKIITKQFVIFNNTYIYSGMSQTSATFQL
PfGluPho inh: PfG6PD enzyme inhibitors, primary screen, biochemical, fluorescence intensity, uHTS; glucose-6-phosphate dehydrogenase-6-phosphogluconolactonase (Plasmodium falciparum 3D7); PfGluPho enzyme, NADPH resazurin-diaphorase fluorescence; inhibition, % at 20 µM; 0.78% of 350,000 active;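 active = inhibition reaching at least a set limit at 20 µM in the primary screen, cut at about 59% in these data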
PfGluPho conf: PfG6PD inhibitors, hit retest, confirmation, biochemical, fluorescence intensity, single concentration; shares compounds with PfGluPho inh; recombinant PfGluPho, NADPH-diaphorase-resazurin fluorescence; inhibition, % at 20 µM; 34% of 2,400 active;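 active = inhibition of at least 50% at 20 µM in any single replicate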
Diaph ctr 10uM: diaphorase inhibitors and chemical oxidizers, confirmation, counter-screen for P. falciparum G6PD inhibitor project, biochemical, fluorescence intensity, 10 µM NADPH. 39% of 820 active. shares compounds with PfGluPho inh. diaphorase-coupled resazurin reduction, NADPH 10 uM. AID 504862, 2011. inhibition, % at 20 µM;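 active = average inhibition reaching 50% or more with the compound at 20 µM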;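 also: resorufin red fluorescence formed as diaphorase reduces resazurin using NADPH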
Diaph ctr 30uM: diaphorase inhibitors and chemical oxidizers, confirmation, counter-screen for P. falciparum G6PD inhibitor project, biochemical, fluorescence intensity, 30 µM NADPH. shares compounds with PfGluPho inh. Diaphorase/resazurin coupled assay, resorufin fluorescence. inhibition, % at 20 µM. 29% of 820 active;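 active = inhibition averaging 50% or more, tested at 20 µM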
A number is an active result; 0 = inactive; - = no result given.

SMILES	M18AAP inhibitor	HKDC1 inh	Neddylation inh	PfGluPho inh	PfGluPho conf	others
O=[N+]([O-])c1cccc(NC(=S)NCc2ccncc2)c1	0	0	0	79	0
CCCc1cc(=O)[nH]c2nnc(SCC(=O)Nc3cccc(NC(C)=O)c3)n12	-	0	0	0	-
CN(C)c1ccc(C=Nc2ccc(N(C)C)cc2)cc1	0	0	0	65.5	0
O=C(Nc1ccccc1C(=O)Nc1nnc(C(F)(F)F)s1)c1ccccc1	0	0	0	74.4	0
Oc1cc(-n2cccn2)c(O)cc1-n1cccn1	85	0	0	102	86	Diaph ctr 10uM=0;Diaph ctr 30uM=0
CCCCn1c(SCC(=O)c2ccc(OC)cc2OC)nc2cc(S(N)(=O)=O)ccc21	0	0	0	96.0	0
CN1C(=O)/C(=C/c2cccc(Cl)c2)Sc2ccc(C(=O)N3CCCC3)cc21	0	0	-	0	-
CCCN(CCC)CCCNC(=O)c1cc2c(=O)n(C)c3ccccc3c2n1C	0	0	0	0	-
C=CCN1C(=O)C2C(C(=O)NC3CCCC3)C3(C)C=CC2(O3)C1C(=O)NC1CCCC1 (stereo not given)	0	0	0	0	-
COC(=O)c1ccc(Cl)c(NC(=O)CN(c2ccccc2)S(=O)(=O)c2ccc(OC)cc2)c1	0	0	0	76.1	0
O=C(CSc1nnc(COc2ccc(Cl)cc2)o1)Nc1nccs1	-	-	0	0	-
Cc1nc(Nc2ccc(Cl)cc2)c(C#N)c(=O)[nH]1	0	0	0	0	-
Nc1cc(Cl)ccc1N1C(=O)CCC1=O	0	0	0	0	-
Cc1cnc(C=NNC(N)=S)c2cccc(N)c12	-	0	0	106	66	Diaph ctr 10uM=0;Diaph ctr 30uM=0
COc1ccc(NC2=Nc3cccc4cccc2c34)cc1	0	0	0	75	0
Cc1ccc(S(=O)(=O)N2CCN(C(=O)CCC(=O)Nc3ccc(F)cc3F)CC2)cc1	-	0	0	0	-
CCNc1nc(NC(C)C)nc(NS(=O)(=O)c2ccc(Cl)cc2)n1	0	0	0	83	55	Diaph ctr 10uM=63;Diaph ctr 30uM=0
O=C(OCC(=O)N1CCCCCC1)c1ccc(F)cc1F	-	0	0	0	-
O=C(Nc1ccc2nc(-c3ccc(Br)o3)[nH]c2c1)c1ccco1	0	0	0	70	0
Cc1ccc(NS(=O)(=O)c2ccccc2)c2c1CC(C)(C)O2	0	0	0	92	65	Diaph ctr 10uM=54;Diaph ctr 30uM=50
NC(=S)N/N=C/c1cccc(/C=N/NC(N)=S)c1	0	0	0	0	-
O=S(=O)(Nc1ccc(Cl)nn1)c1ccccc1	0	0	0	0	-
CCn1c2ccccc2c2cc(/C=N/n3cn[nH]c3=S)ccc21	0	0	0	62.6	52.1	Diaph ctr 10uM=0;Diaph ctr 30uM=0
COc1cc(NC(=O)CCl)ccc(=O)c1	-	-	0	0	-
CCN1CCc2c(sc(NC(=O)c3ccc(C(=O)c4ccccc4)cc3)c2C(N)=O)C1	0	0	0	0	-
SMILES	M18AAP inhibitor	HKDC1 inh	Neddylation inh	PfGluPho inh	PfGluPho conf	others
COc1cccc(C(=O)Nc2nnc(S(=O)(=O)N3CCCC3)s2)c1	0	0	0	93	71	Diaph ctr 10uM=58;Diaph ctr 30uM=51
Cc1oc2c(CN3CCCCC3)c(O)ccc2c(=O)c1-c1ccc(Cl)cc1	0	0	-	0	-
CCOC(=O)c1c2ccc(OCC(=O)NN)cc2n2ccccc12	0	0	-	0	58.6	Diaph ctr 10uM=60.7;Diaph ctr 30uM=0
Cn1c(C(=O)NCCCN2CCCCCC2)cc2c(=O)n(C)c3ccccc3c21	0	0	0	60.0	0
C[C@@H]1CCCCO[C@H](CN(C)C(=O)Nc2cccc3ccccc23)[C@@H](C)CN([C@H](C)CO)C(=O)c2cc(N(C)C)ccc2O1	-	-	0	62.9	0
COCCCn1c(=N)c(C(N)=S)cc2c(=O)n3cccc(C)c3nc21	-	0	-	0	-
COC(=O)/C(=N/Nc1ccccc1)N1CCCc2ccccc21	0	0	0	0	0
CCn1c(C)nc2cc(C(=O)OC(C(F)(F)C(F)F)C(F)(F)C(F)F)ccc21	0	0	0	61	0
Nc1nc(NS(=O)(=O)c2ccc(Cl)cc2)nn1-c1ccccc1	0	0	0	0	-
CN1CCN(S(=O)(=O)c2ccc(N3CCN(c4ccc(O)cc4)CC3)c([N+](=O)[O-])c2)CC1	-	0	0	71.7	0
Cc1c(/C=N/O)c2ccccn2c1C(=O)c1ccc(F)cc1	0	0	0	76.4	0
Cc1cc(-c2csc(N)n2)c(C)n1C	0	0	0	64	0
c1ccc2c(C3=NNC(=NC4CCCCC4)SC3)c[nH]c2c1	0	0	0	0	-
O=C(CN1CCN(c2ccc(O)cc2)CC1)Nc1ccc(S(=O)(=O)N2CCCC2)cc1	-	0	0	60	0
Cc1nc2cc(NS(=O)(=O)c3cccc4cccnc34)ccc2s1	0	0	0	60.9	0
CCN(CC)c1ccc(C(=C2C=CC(=[N+](CC)CC)C=C2)c2ccccc2)cc1	-	0	0	100	68	Diaph ctr 10uM=0;Diaph ctr 30uM=0
COc1cc(CNn2c(C)n[nH]c2=S)cc(Br)c1OCc1ccc(F)cc1	0	0	0	70.1	0
CCOC(=O)c1cnc(-c2cccc(OC)c2)[nH]c1=O	0	0	0	96	78	Diaph ctr 10uM=75;Diaph ctr 30uM=56
O=C(C1CC1)N1CCC(C(O)(c2ccccc2)c2ccccc2)CC1	0	0	0	0	-
C/C(=N/NS(=O)(=O)c1ccc(C)cc1C)c1c[nH]c2ccccc12	0	0	0	0	-
CCOc1ccc(S(=O)(=O)N2CCN(CCNS(=O)(=O)c3ccc(C)cc3)CC2)cc1	-	0	0	0	-
CCC1(C)CC(C(N)=S)CCO1 (stereo not given)	0	0	0	81	64	Diaph ctr 10uM=0;Diaph ctr 30uM=0
COc1ccc(S(=O)(=O)N2CCN(C(=O)c3ccc(=O)[nH]n3)CC2)cc1OC	-	0	0	0	-
O=C(Nc1ccc(-c2cn3ccccc3n2)cc1)c1ccc(Cl)cc1	0	0	0	0	-
Cc1ccc(S(=O)(=O)NNc2nc3ccccc3nc2C(F)(F)F)cc1	0	0	0	64.7	0
CN(C)C=Nc1ccc2nc3c(cc2c1)[nH]c1ccccc13	0	0	-	79.7	54.4	Diaph ctr 10uM=0;Diaph ctr 30uM=0
O=C(NCc1cccnc1)c1ccccc1NS(=O)(=O)c1ccc(Br)cc1	-	0	0	0	-

Bioassay records deposited in PubChem BioAssay by several laboratories.
